Test results published in ChEMBL document CHEMBL1255569, “Synthesis of ester prodrugs of 9-(S)-[3-hydroxy-2-(phosphonomethoxy)propyl]-2,6-diaminopurine (HPMPDAP) as anti-poxvirus agents” (J Med Chem, 2010).

How the values were obtained:
[1] = Cytotoxicity against human HSB2 cells assessed as change in cell morphology; type: cell-based, CCRF-HSB-2
Outline: (§1)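 Microscopic inspection of cultures exposed to test compounds. MCC is the minimum compound concentration causing a microscopically detectable alteration of cell morphology.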

Human betaherpesvirus 5 [2] = assay: Antiviral activity against Human cytomegalovirus Davis infected in HEL assessed as reduction in virus-induce cytopathicity; type: functional, organism-based; details: Human betaherpesvirus 5, Davis
Vaccinia virus = assay: Antiviral activity against Vaccinia virus infected in HEL assessed as reduction in virus-induce cytopathicity; type: functional, organism-based; details: Orthopoxvirus vaccinia
Human alphaherpesvirus 2 = assay: Antiviral activity against […] infected in HEL assessed as reduction in virus-induce cytopathicity; type: functional, organism-based; details: Human alphaherpesvirus 2, strain G
[3] = Cytotoxicity against HEL assessed as change in cell morphology; type: cell-based; details: human, HEL cells; outline: as §1
Human alphaherpesvirus 3 [4] = assay: Antiviral activity against acyclovir-resistant VZV OKA infected in HEL assessed as reduction in virus-induce cytopathicity; details: Human alphaherpesvirus 3, OKA
Human alphaherpesvirus 3 [5] = assay: Antiviral activity against acyclovir-resistant VZV 07/1 infected in HEL assessed as reduction in virus-induce cytopathicity; details: Human alphaherpesvirus 3, 07/1
Human betaherpesvirus 5 [6] = assay: Antiviral activity against Human cytomegalovirus AD169 infected in HEL assessed as reduction in virus-induce cytopathicity; type: functional, organism-based; details: Human betaherpesvirus 5, AD169
[7] = Cytotoxicity against HEL; type: cell-based; details: human, HEL cells
Outline: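 HEL cells were seeded at 5 × 10³ cells/well and allowed to proliferate for 24 h, then given medium with graded compound concentrations. After 3 days at 37 °C, cells were counted with a Coulter counter. CC50 (μM) is the concentration halving proliferation relative to untreated controls, estimated from plots of cell number (% of control) against concentration.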

Human alphaherpesvirus 1 [8] = assay: Antiviral activity against HSV1 KOS infected in HEL assessed as reduction in virus-induce cytopathicity; type: functional, organism-based; details: Human alphaherpesvirus 1, KOS
Human betaherpesvirus 6 = assay: Antiviral activity against Human herpesvirus 6 infected in HEL assessed as reduction in virus-induce cytopathicity; type: functional, organism-based
Human alphaherpesvirus 1 [9] = assay: Antiviral activity against acyclovir-resistant HSV1 KOS infected in HEL assessed as reduction in virus-induce cytopathicity; type: functional, organism-based; details: Human alphaherpesvirus 1, KOS

Row | SMILES | MCC [1] [µM] | EC50 (Human betaherpesvirus 5 [2]) [µM] | EC50 (Vaccinia virus) [µM] | EC50 (Human alphaherpesvirus 2) [µM] | MCC [3] [µM] | EC50 (Human alphaherpesvirus 3 [4]) [µM] | EC50 (Human alphaherpesvirus 3 [5]) [nM] | EC50 (Human betaherpesvirus 5 [6]) [µM] | CC50 [7] [µM] | EC50 (Human alphaherpesvirus 1 [8]) [µM] | EC50 (Human betaherpesvirus 6) [µM] | EC50 (Human alphaherpesvirus 1 [9]) [µM] | MCC [7] [mM] | CC50 [3] [µM]
1 | CCCCCCCCCCCCCCCCCCOCCOP(=O)(O)CO[C@H](CO)Cn1cnc2c(N)nc(N)nc21 | ≥ 39.3 | 0.0094 | 0.00074 | 0.0022 | ≥ 6.3 | 0.0013 | 0.08 | 0.041 | 18.8 | 0.0008 | 34.6 | 0.00085 |  | 
2 | Nc1nc(N)c2ncn(C[C@H]3COP(=O)(O)CO3)c2n1 |  | 10 | 0.53 | 4.33 | > 333 | 0.37 | 770 | 15 | > 333 | 3.6 |  | 3.6 |  | 
3 | CC(C)(C)C(=O)OCOP1(=O)CO[C@@H](Cn2cnc3c(N)nc(N)nc32)CO1 (some centres not stated) | 62.5 | 6.8 | 0.183 | 1.34 | ≥ 231 | 0.3 | 93 | 6.94 | ≥ 201 | 2.22 | 7.63 | 2.41 |  | 
4 | CC(C)(C)C(=O)OCO[P@]1(=O)CO[C@@H](Cn2cnc3c(N)nc(N)nc32)CO1 | 64.7 | 15.5 | 0.37 | 1.78 | ≥ 231 | 0.72 | 160 | 14 | > 222 | 1.83 | 14.6 | 3.33 |  | 
5 | Nc1nc(N)c2ncn(C[C@@H](CO)OCP(=O)(O)OCC(F)(F)F)c2n1 | > 62 | 54.2 | 7.95 | 10.7 | > 250 | 2.27 | 430 | 44 | > 250 | 5.6 | > 62 | 5 |  | 
6 | CCCCOC(=O)c1ccccc1OP1(=O)CO[C@@H](Cn2cnc3c(N)nc(N)nc32)CO1 (some centres not stated) | ≥ 205 | 6.8 | 2.3 | 3.76 | 103 | 0.53 | 120 | 11.5 | 168 | 5.36 | > 205 | 3.1 |  | 
7 | CC(C)OC(=O)[C@@H](CO[P@]1(=O)CO[C@@H](Cn2cnc3c(N)nc(N)nc32)CO1)NC(=O)[C@@H](N)C(C)C | 177 | 7.1 | 2.02 | 2.3 | ≥ 177 | 0.73 | 200 | 12 | 159 | 5.58 | > 177 | 3.52 |  | 
8 | CC(C)OC(=O)[C@@H](CO[P@@]1(=O)CO[C@@H](Cn2cnc3c(N)nc(N)nc32)CO1)NC(=O)[C@@H](N)C(C)C | > 177 | 22.1 | 2.62 | 1.42 | > 177 | 1.06 | 250 | 15.2 | 148 | 7.97 | > 177 | 7.1 |  | 
9 | Nc1nc(N)c2ncn(C[C@H]3COP(=O)(OCC(F)(F)F)CO3)c2n1 (some centres not stated) | > 239 | 24.4 | 2.08 | 1.91 | > 239 | 0.62 | 170 | 19.1 | ≥ 219 | 6.57 | 177 | 4.78 |  | 
10 | CCCCCCCCCCCCCCCCOCCO[P@]1(=O)CO[C@@H](Cn2cnc3c(N)nc(N)nc32)CO1 | 0.5 | 0.008 | 0.0035 | 0.026 | 35.2 | 0.004 | 0.7 | 0.015 | 28.1 | 0.026 | > 44 | 0.017 |  | 
11 | CCCCCCCCCCCCCCCCOCCO[P@@]1(=O)CO[C@@H](Cn2cnc3c(N)nc(N)nc32)CO1 | 0.5 | 0.005 | 0.0026 | 0.008 | 35.2 | 0.0018 | 0.18 | 0.011 | 30 | 0.01 | > 44 | 0.007 |  | 
12 | CCCCCCCCCCCCCCCCOCCCOP1(=O)CO[C@@H](Cn2cnc3c(N)nc(N)nc32)CO1 (some centres not stated) | 8.6 | 0.021 | 0.011 | 0.053 | 6.9 | 0.012 | 1.7 | 0.034 | 13.7 | 0.031 | 0.16 | 0.053 |  | 
13 | CCCCCCCCCCCCCCCCCCOCCO[P@]1(=O)CO[C@@H](Cn2cnc3c(N)nc(N)nc32)CO1 | 0.5 | 0.0034 | 0.052 | 0.037 | 6.7 | 0.045 | 10 | 0.015 | 129 | 0.03 | > 42 | 0.017 |  | 
14 | CCCCCCCCCCCCCCCCCCOCCO[P@@]1(=O)CO[C@@H](Cn2cnc3c(N)nc(N)nc32)CO1 | 0.5 | 0.008 | 0.005 | 0.011 | 6.7 | 0.0047 | 0.7 | 0.027 | 15.1 | 0.013 | > 42 | 0.007 |  | 
15 | CCCCCCCCCCCCCCCCOCCCOP(=O)(O)CO[C@H](CO)Cn1cnc2c(N)nc(N)nc21 | 40 | 0.0037 | 0.00074 | 0.0071 | ≥ 6.4 | 0.0027 | 0.21 | 0.021 | ≥ 161 | 0.0045 | 10.3 | 0.0027 |  | 
16 | CC(C)(C)C(=O)OCOP(=O)(O)CO[C@H](CO)Cn1cnc2c(N)nc(N)nc21 | 227 | 11.6 | 1.63 | 3.15 | > 227 | 0.79 | 340 | 12.9 | ≥ 227 | 2.76 | 30.6 | 2.95 |  | 
17 | Nc1nc(N)c2ncn(C[C@@H](CO)OCP(=O)(O)O)c2n1 | 126 | 6.4 | 0.5 | 2.83 | > 314 | 0.22 | 8.2 | 11.2 | > 314 | 2.86 | 17.6 | 1.35 |  | 
18 | Nc1nc2c(ncn2COCCO)c(=O)[nH]1 [ACYCLOVIR] |  |  |  | 0.3 | > 444 |  |  |  |  |  |  | 125 | 1.58 | 
19 | O=c1[nH]c(=O)n([C@H]2C[C@H](O)[C@@H](CO)O2)cc1/C=C/Br [BRIVUDINE] |  |  |  | 75.3 |  | 0.016 | 137000 |  | 339 | 0.03 |  | > 150 |  | > 300
20 | Nc1ccn(C[C@@H](CO)OCP(=O)(O)O)c(=O)n1 [CIDOFOVIR] |  | 0.79 | 7.3 | 2.19 | ≥ 317 | 0.13 | 110 | 1.14 | 511 | 1.62 |  | 1.37 |  | 
21 | Nc1nc2c(ncn2COC(CO)CO)c(=O)[nH]1 [GANCICLOVIR] |  | 10.2 |  |  | ≥ 392 |  |  | 9.4 | 1080 |  |  |  |  | 
